inhibition, Displacement and PI turnover data for one compound are collected here from ChEMBL document CHEMBL1125621, “Muscarinic receptor binding and activation of second messengers by substituted N-methyl-N-[4-(1-azacycloalkyl)-2-butynyl]acetamides” (1991).

A word on the inhibition: it is the drop in the measured response relative to a control, in per cent.

The structures appear in SMILES notation.

In assay [1] the target is T1, cyclic AMP phosphoprotein (Rattus norvegicus) (UniProt Q712U5).
T1 sequence (whole entry): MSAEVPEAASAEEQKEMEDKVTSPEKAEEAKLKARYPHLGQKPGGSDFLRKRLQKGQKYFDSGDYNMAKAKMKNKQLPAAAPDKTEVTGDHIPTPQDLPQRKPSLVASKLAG
Description: The percent inhibition of cyclic AMP(cAMP) formation in NG108-15 cells expressed in m40AChR was measured. The following applies: concentration not given here. It is filed as functional, cell-based. Summed up: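 NG108-15 cells expressing m4 receptors; compound at 100 μM. Cyclic AMP inhibition expressed as percent of Oxo-M (100%), average of two or three trials.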

For assay [2], the target named is T2, Muscarinic acetylcholine receptor (Rattus norvegicus) (UniProt P08482+P08483+P08485+P08911+P10980). Description: Evaluated for displacement of [3H]oxotremorine-M binding ([3H]OXO-M) at muscarinic acetylcholine receptor in rat forebrain membranes. More on the design: concentration or dose not given beside the values. The following applies: Membrane. It is filed as cell membranes. In outline: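 Sprague-Dawley rat forebrain membranes. Incubated with 2.7 nM [3H]Oxo-M in 50 mM NaPO4, 2 mM MgCl2, pH 7.4, 20 min at 37 °C. Filtered on glass fiber presoaked in 0.05% polyethylenimine. Nonspecific binding defined with 1 μM atropine. Single concentration 1 μM, triplicate, averaged over two to five trials. Read-out is percent displacement of specific binding.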
(In general: Displacement assays read how much labelled ligand stays bound in the presence of the test substance.)

The next assay deals with A9. Description: Increase in phosphoinositide (PI) metabolism in A9L-m1 cells at 100 uM. It is filed as functional, Mus musculus.
The target in assay [3] is Muscarinic acetylcholine receptor M3 (Mus musculus) (UniProt Q9ERZ3). In words: Increase in phosphoinositide (PI) metabolism in A9L-cholinergic receptor, muscarinic 3 expressing cells was measured at 100 uMolar. The following applies: 100 uM. It is filed as functional. In outline: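 A9L fibroblasts transfected with m3 receptor, grown in DMEM with 10% newborn calf serum. Labeled overnight with [3H]myo-inositol, preincubated 5 min at 37 °C in 10 mM LiCl DMEM-Hepes. Compound at 100 μM final, 30 min at 37 °C. Labeled inositol phosphates extracted by ion exchange. Result expressed as percent of the oxotremorine-M response, duplicate determinations.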
Sequence of Muscarinic acetylcholine receptor M3 (Mus musculus) (Q9ERZ3 whole entry): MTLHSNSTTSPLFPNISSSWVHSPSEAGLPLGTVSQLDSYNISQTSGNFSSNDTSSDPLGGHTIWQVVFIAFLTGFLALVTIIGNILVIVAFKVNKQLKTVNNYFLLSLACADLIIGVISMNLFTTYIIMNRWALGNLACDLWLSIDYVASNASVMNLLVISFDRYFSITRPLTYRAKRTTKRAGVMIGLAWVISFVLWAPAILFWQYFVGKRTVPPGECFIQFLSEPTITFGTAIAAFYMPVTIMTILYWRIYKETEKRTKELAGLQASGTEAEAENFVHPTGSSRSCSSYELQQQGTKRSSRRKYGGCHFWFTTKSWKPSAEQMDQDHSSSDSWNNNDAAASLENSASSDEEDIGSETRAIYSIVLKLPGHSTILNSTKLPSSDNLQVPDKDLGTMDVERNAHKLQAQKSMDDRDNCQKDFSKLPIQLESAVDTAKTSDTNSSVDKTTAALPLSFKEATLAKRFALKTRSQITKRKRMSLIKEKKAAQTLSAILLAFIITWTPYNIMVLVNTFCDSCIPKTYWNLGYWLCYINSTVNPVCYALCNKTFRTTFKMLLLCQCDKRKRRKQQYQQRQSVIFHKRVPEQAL

Assay [4] has as its target T2, Muscarinic acetylcholine receptor (Rattus norvegicus). In words: Displacement of [3H]N-methylscopolamine ([3H]NMS) binding at muscarinic acetylcholine receptor in rat cerebral cortical membranes. It is filed as cell membranes. More on the design: concentration or dose not given beside the values. The following applies: Membrane. In outline: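 Rat (Sprague-Dawley, either sex, 200 g) forebrain membranes, homogenized and washed in 50 mM sodium phosphate pH 7.4. 200-300 μg membrane incubated with 0.5 nM [3H]NMS plus compound (single concentration, 100 μM) in phosphate-buffered saline, 60 min at 37 °C. Filtered on glass fiber, scintillation counted. Nonspecific binding defined with 1 μM atropine. Triplicate. Reported as percent displacement.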

`CC(=O)N(C)CC#CCN1CCC[C@H]1CF.O=C(O)C(=O)O` registered an inhibition in assay [1] of 62.4%. In addition, the Displacement in assay [2] is 50.5%; in assay [4], 53.8%. Besides, the PI turnover in the assay with A9 worked out at 11.1; in assay [3], 10.6.
